Tests used:
Format in all cases: functional
T47D = test: Cytotoxicity against human T47D cells after 48 hrs by SRB assay
In short: (§1)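 Five-dose run from the sixty-line panel, at 10−4, 10−5, 10−6, 10−7 and 10−8 M. SRB-stain OD is read just before compound addition, after 48 hrs of exposure, and in vehicle controls, giving percentage growth; negative growth indicates cytotoxicity. GI50 is the concentration giving 50% reduction in net protein increase versus control cells. LC50 is the concentration lethal to 50% of cells.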

OVCAR-8 = test: Cytotoxicity against human OVCAR8 cells after 48 hrs by SRB assay; settings: OVCAR-8, 48 h; in short: as §1
NCI-H23 = test: Cytotoxicity against human NCI-H23 cells after 48 hrs by SRB assay; settings: NCI-H23, 48 h; in short: as §1
TK-10 [1] = test: Cytotoxicity against human TK10 cells assessed as growth inhibition at 10 uM after 48 hrs by SRB assay; settings: TK-10, 48 h, read-out: GI
In short: (§2)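 Single-dose screen at 10µM across the sixty-cell-line panel. Percentage growth is derived from SRB-stain OD taken just before compound exposure, after 48 hrs exposure, and in vehicle-treated controls. Negative values indicate cytotoxicity.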

[2] = Cytotoxicity against human OVCAR5 cells assessed as growth inhibition at 10 uM after 48 hrs by SRB assay; settings: OVCAR-5, 48 h, read-out: GI; in short: as §2
A498 [3] = test: Cytotoxicity against human A498 cells assessed as growth inhibition at 10 uM after 48 hrs by SRB assay; settings: A498, 48 h, read-out: GI; in short: as §2
RXF 393 = test: Cytotoxicity against human RXF393 cells after 48 hrs by SRB assay; settings: RXF 393, 48 h; in short: as §1
SW-620 = test: Cytotoxicity against human SW620 cells after 48 hrs by SRB assay; settings: SW-620, 48 h; in short: as §1
MDA-MB-435 = test: Cytotoxicity against human MDA-MB-435 cells after 48 hrs by SRB assay; settings: MDA-MB-435, 48 h; in short: as §1
SR = test: Cytotoxicity against human SR cells after 48 hrs by SRB assay; in short: as §1
[4] = Cytotoxicity against human OVCAR5 cells after 48 hrs by SRB assay; settings: OVCAR-5, 48 h; in short: as §1
SN12C = test: Cytotoxicity against human SN12C cells after 48 hrs by SRB assay; in short: as §1
MCF7 = test: Cytotoxicity against human MCF7 cells after 48 hrs by SRB assay; settings: MCF7, 48 h; in short: as §1
786-0 = test: Cytotoxicity against human 786-0 cells after 48 hrs by SRB assay; settings: 786-0, 48 h; in short: as §1
BT-549 = test: Cytotoxicity against human BT549 cells after 48 hrs by SRB assay; settings: BT-549, 48 h; in short: as §1
SK-MEL-5 = test: Cytotoxicity against human SK-MEL-5 cells after 48 hrs by SRB assay; settings: SK-MEL-5, 48 h; in short: as §1
HOP-62 = test: Cytotoxicity against human HOP62 cells after 48 hrs by SRB assay; settings: HOP-62, 48 h; in short: as §1
NCI-H226 [5] = test: Cytotoxicity against human NCI-H226 cells assessed as growth inhibition at 10 uM after 48 hrs by SRB assay; settings: NCI-H226, 48 h, read-out: GI; in short: as §2
SNB-19 = test: Cytotoxicity against human SNB19 cells after 48 hrs by SRB assay; settings: SNB-19, 48 h; in short: as §1
UACC-62 = test: Cytotoxicity against human UACC62 cells after 48 hrs by SRB assay; settings: UACC-62, 48 h; in short: as §1
LOX IMVI = test: Cytotoxicity against human LOXIMVI cells after 48 hrs by SRB assay; in short: as §1
NCI-H226 [6] = test: Cytotoxicity against human NCI-H226 cells after 48 hrs by SRB assay; settings: NCI-H226, 48 h; in short: as §1
COLO 205 = test: Cytotoxicity against human COLO205 cells after 48 hrs by SRB assay; settings: COLO 205, 48 h; in short: as §1
SK-MEL-2 = test: Cytotoxicity against human SK-MEL-2 cells after 48 hrs by SRB assay; settings: SK-MEL-2, 48 h; in short: as §1
[7] = Cytotoxicity against human NCI-ADR-RES cells after 48 hrs by SRB assay; in short: as §1
TK-10 [8] = test: Cytotoxicity against human TK10 cells after 48 hrs by SRB assay; settings: TK-10, 48 h; in short: as §1
IGROV-1 = test: Cytotoxicity against human IGROV1 cells after 48 hrs by SRB assay; settings: IGROV-1, 48 h; in short: as §1
MDA-MB-468 [9] = test: Cytotoxicity against human MDA-MB-468 cells assessed as growth inhibition at 10 uM after 48 hrs by SRB assay; settings: MDA-MB-468, 48 h, read-out: GI; in short: as §2
MDA-MB-231 = test: Cytotoxicity against human MDA-MB-231 cells after 48 hrs by SRB assay; settings: MDA-MB-231, 48 h; in short: as §1
[10] = Cytotoxicity against human UACC257 cells after 48 hrs by SRB assay; settings: UACC-257, 48 h; in short: as §1
SF-295 = test: Cytotoxicity against human SF295 cells after 48 hrs by SRB assay; settings: SF-295, 48 h; in short: as §1
NCI-H460 = test: Cytotoxicity against human NCI-H460 cells after 48 hrs by SRB assay; settings: NCI-H460, 48 h; in short: as §1
K562 = test: Cytotoxicity against human K562 cells after 48 hrs by SRB assay; settings: K562, 48 h, read-out: LC50 (the source's name); in short: as §1
A498 [11] = test: Cytotoxicity against human A498 cells after 48 hrs by SRB assay; settings: A498, 48 h; in short: as §1
HCT-116 = test: Cytotoxicity against human HCT116 cells after 48 hrs by SRB assay; settings: HCT-116, 48 h; in short: as §1
MDA-MB-468 [12] = test: Cytotoxicity against human MDA-MB-468 cells after 48 hrs by SRB assay; settings: MDA-MB-468, 48 h; in short: as §1
SK-OV-3 = test: Cytotoxicity against human SKOV3 cells after 48 hrs by SRB assay; settings: SK-OV-3, 48 h; in short: as §1
[13] = read-out: LC50 (the source's name)

CN1C(=O)C(=Cc2cn(Cc3ccc(Cl)cc3)c3ccccc23)C(=O)N(C)C1=O
GI50 (T47D): 3.53 µM
LC50 (T47D): > 100 µM
GI50 (OVCAR-8): 21.3 µM
CC50 (OVCAR-8; [13]): > 100 µM
GI50 (NCI-H23): 10.2 µM
LC50 (NCI-H23): > 100 µM
inhibition of growth at 10 µM (TK-10 [1]): -26%
inhibition of growth at 10 µM [2]: -23%
inhibition of growth at 10 µM (A498 [3]): -94%
GI50 (RXF 393): 12.5 µM
LC50 (lethal concentration, 50%) (RXF 393): > 100 µM
GI50 (SW-620): > 100 µM
CC50 (SW-620; [13]): > 100 µM
GI50 (MDA-MB-435): > 100 µM
LC50 (MDA-MB-435): > 100 µM
GI50 (SR): 70.3 µM
LC50 (lethal concentration, 50%) (SR): > 100 µM
GI50 [4]: 0.16 µM
CC50 [4, 13]: > 100 µM
GI50 (SN12C): 92.1 µM
CC50 (SN12C; [13]): > 100 µM
GI50 (MCF7): > 100 µM
LC50 (MCF7): > 100 µM
GI50 (786-0): 6.9 µM
LC50 (786-0): > 100 µM
GI50 (BT-549): 12.5 µM
CC50 (BT-549; [13]): > 100 µM
GI50 (SK-MEL-5): > 100 µM
LC50 (SK-MEL-5): > 100 µM
GI50 (HOP-62): 10.7 µM
CC50 (HOP-62; [13]): > 100 µM
inhibition of growth at 10 µM (NCI-H226 [5]): -82%
GI50 (SNB-19): 18.3 µM
LC50 (SNB-19): > 100 µM
GI50 (UACC-62): 2.06 µM
LC50 (UACC-62): > 100 µM
GI50 (LOX IMVI): 17.3 µM
CC50 (LOX IMVI; [13]): > 100 µM
GI50 (NCI-H226 [6]): 1.26 µM
CC50 (NCI-H226 [6]; [13]): > 100 µM
GI50 (COLO 205): 2.78 µM
CC50 (COLO 205; [13]): 29.5 µM
GI50 (SK-MEL-2): 2.84 µM
GI50 [7]: 16.3 µM
CC50 [7, 13]: > 100 µM
GI50 (TK-10 [8]): 0.18 µM
CC50 (TK-10 [8]; [13]): 50.4 µM
GI50 (IGROV-1): 2.88 µM
CC50 (IGROV-1; [13]): > 100 µM
inhibition of growth at 10 µM (MDA-MB-468 [9]): -71%
GI50 (MDA-MB-231): 12.2 µM
CC50 (MDA-MB-231; [13]): > 100 µM
GI50 [10]: 2.01 µM
CC50 [10, 13]: > 100 µM
GI50 (SF-295): 1.21 µM
LC50 (SF-295): > 100 µM
GI50 (NCI-H460): 0.4 µM
CC50 (NCI-H460; [13]): > 100 µM
CC50 (K562): > 100 µM
GI50 (A498 [11]): 0.04 µM
LC50 (A498 [11]): 0.64 µM
GI50 (HCT-116): 4.47 µM
LC50 (HCT-116): > 100 µM
GI50 (MDA-MB-468 [12]): 0.06 µM
LC50 (MDA-MB-468 [12]): 0.7 µM
GI50 (SK-OV-3): 6.08 µM
LC50 (SK-OV-3): > 100 µM

— ChEMBL document CHEMBL3102840, “Synthesis and anti-proliferative activity of aromatic substituted 5-((1-benzyl-1H-indol-3-yl)methylene)-1,3-dimethylpyrimidine-2,4,6(1H,3H,5H)-trione analogs against human tumor cell lines” (2014)
